miR122 inh = inhibitors of miR-122 in Huh7 cells. AID 602342. Huh7 miR-122 Renilla luciferase sensor, 48 h; neutral wells = 0, positive control = 100. 340,000 compounds, 0.3% hits. activation (reporter increase), % at 12.5 µM;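 active = mean replicate activation score at least 90 and every replicate individually at or above 90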;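 also: higher luciferase means less miR-122 activity so hits act as miR-122 inhibitors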
NR2E3 ag-1 = agonists of human nuclear receptor NR2E3; Q9Y5X4; GST-NR2E3/biotin-RetCOR TR-FRET, 1536-well; inhibition of corepressor binding, % at 4.78 µM; 320,000 compounds, 0.12% hits;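 active = percent inhibition above the cutoff of mean plus 3 SD of all tested compounds, set per screening campaign, cut at about 20% in these data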
Target sequence (Q9Y5X4 whole entry, looked up): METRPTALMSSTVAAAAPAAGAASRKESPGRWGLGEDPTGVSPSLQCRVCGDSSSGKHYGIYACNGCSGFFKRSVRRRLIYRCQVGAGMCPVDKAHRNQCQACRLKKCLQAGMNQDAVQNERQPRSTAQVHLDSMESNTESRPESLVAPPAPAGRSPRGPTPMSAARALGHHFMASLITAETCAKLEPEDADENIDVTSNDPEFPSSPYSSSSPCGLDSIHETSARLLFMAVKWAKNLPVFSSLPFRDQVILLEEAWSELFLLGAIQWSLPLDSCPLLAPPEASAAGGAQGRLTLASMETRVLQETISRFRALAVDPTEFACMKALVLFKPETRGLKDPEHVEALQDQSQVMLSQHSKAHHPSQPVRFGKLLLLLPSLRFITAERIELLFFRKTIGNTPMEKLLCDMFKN
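system = GST-tagged NR2E3 plus biotinylated RetCOR corepressor | input = 1.35 nM GST-NR2E3 | also added = 7 nM biotin-RetCOR | schedule = 5 h incubation at 4 °C | measured by = TR-FRET with europium anti-GST and streptavidin-D2, 340 nm excitation | read-out = percent loss of FRET ratio relative to control wells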
Jurkat NFkB inh = inhibitors of the PMA/ionomycin-induced NF-kB reporter in Jurkat cells | PMA/ionomycin-induced NF-kB luciferase reporter, luminescence | inhibition, % at 4 µM | 330,000 compounds, 0.53% hits | AID 435003; in the data active = inhibition above about 50%
FGF22 binding = binders of recombinant human FGF22 by thermal shift; Q9HCT0; SYPRO orange fluorescence; percent of sucrose octasulfate shift, DMSO zero; activity (Tm shift, normalised), % at 9.99 µM; 340,000 compounds, 1.5% hits;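 active = mean Tm shift, scaled 0 neutral to 100 positive control, at about 1.3% or above, every replicate too, limit read from the data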
Target sequence (Q9HCT0 whole entry, looked up): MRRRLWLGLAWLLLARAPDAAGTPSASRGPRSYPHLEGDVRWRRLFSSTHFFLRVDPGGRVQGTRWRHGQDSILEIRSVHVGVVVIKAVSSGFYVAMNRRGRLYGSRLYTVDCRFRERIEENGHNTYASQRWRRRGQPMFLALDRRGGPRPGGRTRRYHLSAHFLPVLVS
NR2E3 ag-2 = human photoreceptor-specific nuclear receptor agonism. Q9Y5X4. CHO-S Gal4-NCOR/VP16-NR2E3 two-hybrid, luciferase. inhibition of corepressor binding, % at 3.98 µM. 360,000 compounds, 0.35% hits. AID 602229;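 active = inhibition above the mean of all tested compounds plus 3 SD, cut at about 70% in these data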;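 also: higher means lower luciferase signal from less NR2E3 corepressor binding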
697 NFkB inh = inhibitors of the PMA/ionomycin-induced NF-kB reporter in 697 B cells; 697 B-cell NF-kB luciferase reporter, 16 h; inhibition, % at 4 µM; 330,000 compounds, 0.33% hits; AID 435022; in the data active = inhibition above about 35%
NR2E3 ag confirm = NR2E3 agonism confirmed in two-hybrid assay; shares compounds with NR2E3 ag-2; CHO-S mammalian two-hybrid NR2E3-NCOR, luciferase luminescence; inhibition, % at 3.98 µM; 2,300 compounds, 51% hits; AID 624378;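 active = average inhibition above a cutoff equal to the mean inhibition of all tested compounds plus one SD, cut at about 70% in these data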
GAL4-VP16 luc = reduces GAL4-VP16 reporter signal in NR2E3 counterscreen; shares compounds with NR2E3 ag-2; CHO-S GAL4-VP16 luciferase reporter, luminescence; inhibition, % at 3.98 µM; 2,300 compounds, 29% hits; AID 624379;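 active = mean inhibition above a cutoff equal to the average over all tested compounds plus one standard deviation, cut at about 70% in these data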;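 also: luciferase from a UAS reporter driven by GAL4-VP16 transactivation; higher means less reporter light so more repression of VP16 activity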
A number is an active result; 0 = inactive; - = no result shown. The list is not random: actives were taken first. Their share in the collection is about 2.2%.

SMILES	miR122 inh	NR2E3 ag-1	Jurkat NFkB inh	FGF22 binding	NR2E3 ag-2	697 NFkB inh	NR2E3 ag confirm	GAL4-VP16 luc
C[C@H](CO)N1C[C@H](C)[C@H](CN(C)C(=O)Nc2cccc3ccccc23)Oc2c(NC(=O)NC3CCCCC3)cccc2C1=O	0	-	-	0	-	-	-	-
O=C(C[C@@H]1C[C@H]2c3cc(NS(=O)(=O)c4ccccc4)ccc3O[C@H]2[C@@H](CO)O1)NC1CCCCC1	0	-	-	0	-	-	-	-
Cc1cccn2c(Nc3ccccc3)c(-c3ccccn3)nc12	0	0	0	0	82	0	0	0
CN(CCOc1ccc(Cl)cc1)C(=O)c1cccc(S(=O)(=O)N2CCN(c3ccccc3)CC2)c1	-	-	-	0	85	-	92	81
OC[C@@H]1CN(Cc2ccc(-c3ccccc3)cc2)C[C@H](n2cnc3c(NCc4ccncc4)ncnc32)O1	0	-	-	0	0	-	74	0
CO[C@@H]1CN(C)C(=O)c2ccc(NC(C)=O)cc2OC[C@H](C)N(C(=O)c2ccncc2)C[C@@H]1C	0	-	-	0	-	-	-	-
COc1cccc(CNc2nc(NCc3ccccc3)nc3ccsc23)c1	0	-	-	0	0	-	0	0
Clc1c(Cl)c(Cl)c2n[nH]nc2c1Cl	-	0	0	0	0	0	96	81
C/C(=N/NC(=O)c1ccccn1)c1ccncc1	0	0	0	0	0	0	-	-
COc1ccc(NC(=O)N[C@@H]2CC[C@@H](CC(=O)NC3CCC3)O[C@@H]2CO)cc1	0	-	-	0	-	-	-	-
COc1ccccc1-c1cc2nc(C)c(CCC(=O)NCc3ccc(F)cc3)c(C)n2n1	0	0	0	-	0	0	-	-
Cc1cccc(NC(=S)N=Nc2c(O)[nH]c3ccccc23)c1	-	0	0	-	0	0	0	0
COC(=O)c1cc(CSc2nc3ccccc3c(=O)n2C)oc1C	0	0	0	0	86.7	0	82.9	71.3
COC(=O)C[C@@H]1CC[C@H]2[C@@H](COC[C@@H](O)CN2S(=O)(=O)c2ccccc2OC)O1	0	-	-	0	-	-	-	-
O=C(c1cc(COc2cccc(C(F)(F)F)c2)on1)N1CCC(Oc2cccnc2)CC1	0	0	0	0	77.6	0	92.3	74.8
FC(F)(F)c1cnc(NNC(=S)Nc2ccc(Cl)cc2)c(Cl)c1	-	0	0	-	70.1	0	94.1	76.8
Nc1nc2ccc(Cl)cc2cc1C(=O)NCCc1c[nH]c2ccccc12	-	-	-	-	93	-	94	83
Cc1cccc(Nc2nc(N3CCOCC3)nc(N3CCOCC3)n2)c1	0	0	0	0	0	0	0	0
Cc1ccc(C(C#N)c2ccc(C(=O)c3ccc(F)cc3)cc2)cc1 (centres undefined)	0	0	0	-	0	0	0	0
Cc1cnc2ncc3sccc3c2c1	0	0	0	0	0	0	-	-
O=C(NCCCSc1ccccc1)c1cc(Br)ccc1O	0	-	0	0	87	0	99	90
COc1ccc(OC)c(NC(=O)CN(c2ccc(C)cc2)S(=O)(=O)c2c(C)noc2C)c1	0	0	0	-	0	0	-	-
Cc1ccc(Nc2nc(N)c([N+](=O)[O-])c(N3CCOCC3)n2)cc1C	0	0	0	0	0	0	0	0
O/N=C\c1cccn1-c1nccs1	0	0	0	0	0	0	-	-
Cn1c(-c2ccccc2)c(C(=O)CCl)c2ccccc21	-	-	-	44	0	-	0	0
SMILES	miR122 inh	NR2E3 ag-1	Jurkat NFkB inh	FGF22 binding	NR2E3 ag-2	697 NFkB inh	NR2E3 ag confirm	GAL4-VP16 luc
CC[C@@H](C(=O)[C@@H](C)[C@@H](O)[C@H](C)CCc1ccc(C)c(O)c1C(=O)O)[C@H]1O[C@](CC)([C@H]2CC[C@](O)(CC)[C@H](C)O2)C[C@@H]1C	0	0	0	0	103.5	0	97.7	90.7
Cc1nn(C)c(C)c1/C=C/C(=O)c1ccc(Cl)cc1Cl	-	0	0	0	76	0	100	85
CCOC(=O)c1cc(C#N)c(N2CCN(C(=O)c3cccc(C(F)(F)F)c3)CC2)nc1C(F)(F)F	-	0	0	0	0	0	0	0
COc1ccc2[nH]c3c(NCc4ccco4)ncnc3c2c1	-	0	0	-	-	0	-	-
Cc1ccc(-c2csc3ncnc(Sc4nnc(CN5CCCCCC5=O)o4)c23)cc1	0	0	0	-	0	0	0	0
Cc1ccc(C)c(C(=O)CN2C(=O)c3ccccc3S2(=O)=O)c1	0	0	0	-	0	0	-	-
CC(C)CNC(=O)C1(N2C(=O)c3ccccc3C2=O)CCCC1	0	-	-	-	0	-	0	0
C/C(=N\NC(=S)NCCc1ccccc1)c1ccc(Cl)cc1	0	0	0	-	0	0	0	0
Cc1ccc(OCc2cc(C(=O)N3CCC(Oc4cccnc4)CC3)no2)cc1C	0	0	0	0	96.9	0	91.4	0
O=C(c1nn(-c2ccccc2)c(=O)c2ccccc12)N1CCN(c2ccccn2)CC1	0	0	0	-	0	0	-	-
COc1ccc(OC(=O)N(C)C[C@@H]2OCc3cn(nn3)CCCC(=O)N([C@@H](C)CO)C[C@@H]2C)cc1	0	-	-	0	-	-	-	-
Cc1cccc(NC(=S)N=Nc2c(O)n(CN3CCOCC3)c3ccccc23)c1C	0	0	0	-	71.7	0	0	0
CC(O)(c1cccnc1)c1nc(-c2cccc(C(F)(F)F)c2)cs1 (centres undefined)	0	-	-	0	0	-	0	0
COC(=O)C[C@H]1CC[C@@H]2[C@H](COc3ccc(NC(=O)Nc4ccc(C#N)cc4)cc3C(=O)N2C)O1	0	-	-	0	-	-	-	-
N#CC1=C(N)N2C(=C(C#N)C1c1ccccc1)Sc1ccccc12 (centres undefined)	-	0	0	-	-	0	-	-
CCN(CC(=O)Nc1cccc(OC)c1)c1ncnc2sc(C)c(C)c12	0	0	0	-	71	0	88	71
Cc1noc(C)c1S(=O)(=O)Nc1ccc2c(c1)C(=O)N([C@H](C)CO)C[C@@H](C)[C@H](CN(C)CC1CCCCC1)O2	0	-	-	0	-	-	-	-
CC(OCC(O)CN1CCN(S(=O)(=O)c2ccc(Cl)cc2)CC1)c1ccc(Cl)cc1 (centres undefined)	0	-	-	0	0	-	0	0
CC(Sc1nc2ccccc2c(=O)n1C)C(=O)N(C)C1CCCCC1 (centres undefined)	0	0	0	0	94.9	0	91.5	75.6
COc1ccc(CCNc2ccc(N3C(=O)CC(C)C3=O)cc2[N+](=O)[O-])cc1OC (centres undefined)	0	0	0	0	74.8	0	0	73.2
Cc1c(/C(O)=C2/C(=O)C(=O)N(CCN3CCOCC3)C2c2ccccn2)cnn1-c1ccccc1 (centres undefined)	0	0	0	0	84	0	0	0

Screening results as filed in PubChem BioAssay.
